From PubChem
G6PDH counter = L. mesenteroides G6PDH inhibitors, counter-screen for G6PDH-coupled screening assays, biochemical, Leuconostoc mesenteroides enzyme | inhibition, % at 5 µM | AID 1020, 2008 | Purified L. mesenteroides G6PDH, diaphorase/resazurin coupled fluorescence, 45 min | glucose-6-phosphate dehydrogenase [Leuconostoc mesenteroides] | hit rate 0.12% among 200,000
WT yeast gro inh = growth inhibition of WT strain, primary screen, mitochondrial fusion inhibitor project, WT and mutant strains, chemical genetic; mitochondrial fusion phenotypic screen; inhibition, % at 10 µM; hit rate 2.1% among 190,000; in the data active = inhibition above about 58%; tested in S. cerevisiae
Diaph inh CS = diaphorase inhibitors and chemical oxidizers, primary screen, counter-screen for diaphorase-coupled primary assays, biochemical, uHTS, resorufin fluorescence; hit rate 0.69% among 190,000; AID 1217, 2008; diaphorase resazurin-to-resorufin fluorescence, NADH, 16 min; bacterial (C. kluyveri) enzyme, not human; inhibition, % at 20 µM;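 active = primary screen inhibition at 20 µM above a set limit, cut at about 50% in these data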;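 also: plate controls were DMSO with full reaction for no effect and wells lacking NADH for full effect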
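System: Bacterial diaphorase enzyme (C. kluyveri) | Incubation: 16-min room-temperature incubation before reading | Benchmarks: No-NADH positive control and DMSO neutral control | Measured by: Resorufin fluorescence 544/590 nm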
Lmaj promast = Leishmania major promastigote growth inhibition, primary screen; Leishmania major promastigotes, resazurin fluorescence viability; inhibition, % at 10 µM; hit rate 9% among 200,000; AID 1063, 2008;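 also: promastigotes grown with compound for 44 hours at 28 °C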
Diaph act CS = compounds boosting diaphorase resazurin reduction – biochemical, uHTS, resorufin fluorescence, counter-screen for diaphorase-coupled primary assays, primary screen | Diaphorase/resazurin coupled assay, 16 min; active compounds read high; 1 = vehicle wells, 0 = NADH-free wells | activation factor at 20 µM | hit rate 0.005% among 190,000;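 active = diaphorase activity raised at least twofold by the compound at 20 µM; inactive = activation factor below 2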
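Assay system: bacterial diaphorase enzyme (C. kluyveri) / Input: enzyme 0.07 U/mL final / Medium: 50 mM HEPES pH 7.4 with 4.542 mM MgCl2, 0.005% Tween 20 / Doses: single compound dose of 20 µM, 1% DMSO final / Incubation: 16 min enzyme reaction, ambient temperature / Signal: fluorescence, excitation 544 nm and emission 590 nm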
Numbers without * were called inactive; nt = not tested or not shown. Shown are actives, neighbours in structure and some others; about 11% of the full set was active somewhere. Rule as the data show it, unless noted: active = inhibition above about 50%; inactive = the rest.

SMILES	G6PDH counter	WT yeast gro inh	Diaph inh CS	Lmaj promast	Diaph act CS
O=C(CN(Cc1cccs1)C(=O)CCC(=O)Nc1ccccn1)NCc1ccccc1	4	-23	14	-2	0.9
CCn1c(SCC(=O)Nc2ccccc2OC)nc2ccccc2c1=O	4	5	11	5	0.9
FC(F)(F)c1ccc(Cl)c(N/N=C/c2ccc(N3CCOCC3)s2)c1	6	58*	19	98*	0.8
CCn1ccnc1CN(C)Cc1cn(-c2ccccc2)nc1-c1ccc(OC)cc1F	20	15	3	37	1
NS(=O)(=O)c1ccc(NC(=O)/C=C/c2ccccc2[N+](=O)[O-])cc1	4	-6	24	69*	0.8
COc1ccc(S(=O)(=O)N2CCOCC2)cc1NC(=O)CSc1nnc2ccccn12	-2	-20	20	4	0.8
CCn1nc(C)c(/C=N/NC(=O)Cn2nc(C)cc2C)c1C	-1	-13	4	45	1
Cc1cc(C)c(OCCCCNCc2ccccc2)c(Cl)c1	6	41	4	97*	1
CC1CC(C)(C)NC(=S)N1CCCC(=O)N1CCN(c2ccccc2F)CC1 (centres undefined)	-16	0	0	61*	1
C=C(C)CN1CCN(c2ccc(N3C(=O)CCCC3=O)cc2[N+](=O)[O-])CC1	6	-6	7	-9	0.9
O=C(NCCc1c[nH]c2ccccc12)c1cc(S(=O)(=O)N2CCCCC2)ccc1N1CCOCC1	6	-14	28	65*	0.7
Cc1ccc(N(CC(=O)NN=C2CCN(C)CC2)S(=O)(=O)c2ccc(C)cc2)cc1	2	8	0	1	1
CCn1c(SCC(=O)NC2CCCc3ccccc32)nnc1-c1cccs1 (centres undefined)	-4	32	10	56*	0.9
COc1cc(/C=N/n2cnnc2)ccc1OCc1ccc(C)cc1	2	29	-1	96*	1
O=C(c1cc2sccc2n1Cc1ccc(F)cc1)N1CCCc2ccccc21	2	42	15	78*	0.9
C=CCc1ccc(OCC(O)CN2CCCCC2C)c(OC)c1 (centres undefined)	-1	nt	-10	93*	1.1
CC(=O)c1ccc(Oc2ncnc3sccc23)c(CN2CCOCC2)c1	0	-20	20	-5	0.8
CCc1ccc2[nH]c(=O)c(CN(CCCN3CCOCC3)C(=O)Nc3ccccc3)cc2c1	-3	1	6	21	0.9
O=C(O)CCCCCn1c(O)c(C=C2N=c3ccccc3=N2)sc1=S	-14	-15	8	8	0.9
c1ccc(Cn2nnnc2C(c2ccccc2)N2CCN(c3nc4ccccc4s3)CC2)cc1 (centres undefined)	10	23	29	100*	0.7
CC1(C)CC(=O)C2=C(C1)Nc1cc3c(cc1C2c1ccc2c(c1)OCO2)OCO3 (centres undefined)	4	-3	28	99*	0.7
CCOc1cc(/C=C2\C(=O)N(Cc3ccc(C)cc3)C(C)=C2C(=O)OC)ccc1O	12	10	37	48	0.6
O=C(Nc1nc2ccc(F)cc2s1)C1CCN(S(=O)(=O)c2cc([N+](=O)[O-])ccc2Cl)CC1	-21	-12	25	99*	0.8
COC(=O)C(C)(C(=O)OC)c1ccccc1[N+](=O)[O-]	8	6	-2	3	1
COc1ccc(O)c(C2=Nc3ccccc3N=C(c3cccs3)C2)c1	5	36	12	34	0.9
SMILES	G6PDH counter	WT yeast gro inh	Diaph inh CS	Lmaj promast	Diaph act CS
CCOc1ccc(C(=O)NC(=S)Nc2ccccc2N2CCC(C)CC2)cc1[N+](=O)[O-]	2	15	14	3	0.9
O=C(c1cc2n(n1)C(C(F)(F)F)CC(c1ccco1)N2)N1CCc2ccccc2C1 (centres undefined)	0	33	19	54*	0.8
CCOc1cc(C)nc(NCc2ccccc2)n1	6	15	2	65*	1
Cc1ccc(NC(=O)c2cnc(N3CCN(c4ccccn4)CC3)c3ccccc23)c(Br)c1	4	22	13	26	0.9
CC(C)=CCCC(C)N(C=O)C(C)CCC=C(C)C (centres undefined)	nt	nt	nt	2	nt
Cc1csc(SCCn2c(N3CCN(c4ccccc4)CC3)nc3c2c(=O)[nH]c(=O)n3C)n1	2	-12	11	-6	0.9
COc1ccc2cc(/C(C)=N/NC(=S)Nc3cc(S(=O)(=O)N4CCOCC4)ccc3N3CCOCC3)ccc2c1	16	-18	23	75*	0.8
CN=C(Nc1ccc(Cl)cc1)c1ccc(C(F)(F)F)cc1	9	-2	8	10	0.9
Cc1cc(C(=O)NCCCN2CC(C)CC(C)C2)n(-c2ccccc2)n1 (centres undefined)	0	5	-3	12	1
CC(=O)c1sc(N/N=C2\CC3CCC2(C)C3(C)C)nc1C (centres undefined)	14	51	nt	83*	nt
COc1ccc(OCCNS(=O)(=O)c2ccc3oc4ccccc4c3c2)cc1	10	10	0	-4	1
O=C(Nc1ccc2c(c1)OCO2)C1CCN(Cc2cnn(-c3ccccc3)c2-n2cccc2)CC1	11	12	19	98*	0.8
C=CCOc1ccc(Br)cc1CNCCCN1CCOCC1	-12	-10	-9	12	1.1
CCC(C)/C(C)=N/NC(=O)c1ccc(COc2ccc(Cl)c(C)c2)cc1 (centres undefined)	4	72*	8	0	0.9
COc1ccc(OC)c(C2CC(=O)N3CN(c4ccccc4)CSC3=C2C#N)c1 (centres undefined)	10	12	38	3	0.6
CCN1CCN(Cc2c(O)ccc3c2O/C(=C\C=C\c2ccccc2)C3=O)CC1	13	17	14	96*	0.9
COc1ccc(Cl)cc1NC(=O)CCN1CCN(C)CC1	1	nt	5	0	1
O=C(O)CCCCCNC(=O)c1cccc(Br)c1	0	-13	2	-5	1
CC(=O)c1ccc(N=c2scc(C)n2C(C)C)cc1	2	4	6	8	0.9
CN1C(=O)/C(=C\C(=O)c2cccs2)c2ccccc21	-5	78	18	100*	0.8
COc1cccc(NC(=S)N2CCn3c(nc4ccccc43)C2)c1	19	-6	13	-5	0.9
CC1=CN2C(=N)/C(=C/c3ccc(Sc4ccc(C)cc4)o3)C(=O)N=C2S1	-2	77*	13	-3	0.9
